Hits are enriched below; roughly 2.9% of the tested compounds scored in any of these assays.
AI-2 QS modul: Vibrio harveyi AI-2 quorum sensing modulation; Vibrio harveyi JMH597 AI-2 luminescence/OD600 ratio, 9 h; stronger effect = lower value; strain lacks LuxN and CqsS sensors; 0 = neutral-control median; AID 2094; activity change, % at 7.5 µM; 0.4% of 300,000 active; in the data active means activity change below about -75%, passing the limit was not always enough; inconclusive means no clear call, values can overlap the other calls;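 further: luminescence divided by OD600 gain over 9 h not by final OD600 alone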
Runt-SMMHC FRET: inhibitors of human RUNX1 Runt domain binding to CBFb-SMMHC; Cerulean-Runt/Venus-CBFb-SMMHC FRET ratio 530/480, 1 h; AID 1434; Q01196+Q13951; inhibition, % at 20 µM; 0.74% of 220,000 active;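 active means mean inhibition across duplicate retests at 20 µM reaching about 50%, limit read from the data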;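 further: inhibitors lower the FRET ratio by blocking Runt binding to CBFb-SMMHC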
Runt-CBFb FRET: blocks binding of human RUNX1 Runt domain to CBFb. inhibition, % at 20 µM. AID 1496. 0.46% of 220,000 active. Cerulean-Runt/Venus-CBFb FRET ratio 530/480, 1 h. Q01196+Q13951;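 active means inhibition over about 50% at 20 µM in the single-dose screen, limit read from the data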
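Assay system: Cerulean-Runt domain fusion protein, energy donor; Signal: fluorescence energy transfer, 422 nm excitation, 530/480 nm emission; Timing: 1 h compound exposure, room temperature; Control set: unlabeled CBFb; Medium: Tris buffer pH 7.5 with salts and BSA; Compound: single test concentration of 20 µM, 1% DMSO final; Probe or stimulus: Venus-CBFb 100 nM.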
proKLK7 act: activators of human kallikrein-7 zymogen; P49862; purified proKLK7, EDANS-DABCYL substrate fluorescence; 100% is mature enzyme control, 0% vehicle; activation, % at 7 µM; 0.9% of 370,000 active; AID 652039;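 active means activation above the mean of all tested compounds plus 3 SD, computed per campaign excluding outliers beyond control limits, cut at about 13% in these data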
Target sequence (P49862 whole entry, looked up): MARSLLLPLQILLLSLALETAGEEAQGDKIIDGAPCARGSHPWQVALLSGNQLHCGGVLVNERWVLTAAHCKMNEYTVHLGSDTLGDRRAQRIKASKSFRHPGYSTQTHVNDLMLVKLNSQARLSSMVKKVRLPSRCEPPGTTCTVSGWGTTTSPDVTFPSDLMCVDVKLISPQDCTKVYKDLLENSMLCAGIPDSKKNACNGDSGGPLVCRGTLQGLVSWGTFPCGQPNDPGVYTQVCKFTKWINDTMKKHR
Wee1 degr inh: human Wee1 degradation inhibition, primary screen | HeLa Luc-Wee1K328M stability, luciferase luminescence; 100% = proteasome inhibitor MG132 effect | reporter increase, % at 5 µM | AID 1321 | P30291 | 1.2% of 220,000 active;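 active means activation above the mean of all tested compounds plus 3 SD, set per screening run, cut at about 8.8% in these data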;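 further: cells exposed to compound for 20 h before luminescence read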
RanGTP-Imp inh: disruptors of Ran-importin-beta complex formation – biochemical, FRET, CFP-Ran, YFP-importin-beta, homogeneous, primary screen. cell-free CFP-Ran/YFP-importin-beta FRET ratio. inhibition, % (concentration not given with the values). 1.1% of 300,000 active;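 active means more than half of the replicate wells show a fall in the fluorescence ratio signal beyond about 16%, limit read from the data, passing the limit was not always enough; inconclusive means exactly half of the replicate wells pass the set limit; inactive means fewer than half of replicates pass the limit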
Wee1 stab conf: confirmation of human Wee1 degradation inhibitors | activation, % at 5 µM | HeLa Luc-Wee1K328M degradation, luminescence; vehicle 0%, proteasome-blocked wells 100% | shares compounds with Wee1 degr inh | 4% of 1,100 active; in the data active means activation above about 8.9%
Each line names hits and unclear results; the compound was inactive in the other large screens (follow-up assays come after a bar, where shown).

CCc1ccc(Nc2cc(=O)n(C3CCCCC3)c(=O)[nH]2)cc1	RanGTP-Imp inh inconclusive
CC(=O)N1CCN(Cc2cc(=O)oc3ccc4ccccc4c23)CC1	none (no result: AI-2 QS modul, Runt-SMMHC FRET, Runt-CBFb FRET, Wee1 degr inh, RanGTP-Imp inh)
CCC(=O)Oc1ccc(C(=O)Nc2ccc([N+](=O)[O-])cc2)cc1	Wee1 degr inh 12 | Wee1 stab conf inactive
CC1=Nc2ccccc2/C1=C\c1nc(-c2ccccc2)oc1O	none
Cc1cccc(C(=O)NCC(=O)OCC(=O)N2CCc3ccccc32)c1	Wee1 degr inh 13 | Wee1 stab conf inactive
CCOc1ccc(NC(=O)C2C3CC/C=C\CCC32)cc1 (configuration not stated)	Wee1 degr inh 11 | Wee1 stab conf inactive
O=c1oc2ccccc2cc1-c1nc(-c2cccs2)cs1	none (no result: AI-2 QS modul)
CC(=O)c1ccc(NC(=O)CSc2nnc(Cn3cnc4ccccc43)o2)cc1	Wee1 degr inh 16 | Wee1 stab conf inactive
CC(C)(C)OC(=O)N1CCC[C@@H]1C(=O)N1CCC[C@@H]1C(=O)NCc1ccccc1	none (no result: AI-2 QS modul, Runt-SMMHC FRET, Runt-CBFb FRET, Wee1 degr inh, RanGTP-Imp inh)
COc1ccccc1C(=O)NC(=S)Nc1ccccc1N1CCCC1	none (no result: Runt-SMMHC FRET, Runt-CBFb FRET, Wee1 degr inh)
CCOC(=O)N1CCN(C(=O)CSc2nc3ccccc3c(=O)n2-c2ccccc2)CC1	Wee1 degr inh 11 | Wee1 stab conf inactive
COc1cccc(OC(=O)c2cc3ccccc3oc2=O)c1	Wee1 degr inh 15 | Wee1 stab conf inactive
NC(=O)C1=C[C@H](c2csc3ccccc23)C[C@H](OCCCCO)O1	Wee1 degr inh 11 | Wee1 stab conf inactive
C=CC[C@H]1c2ccccc2[C@H]2N3N=Cc4ccccc4[C@H]3[C@H](CCCC)C(=O)N2N1C(=O)NCc1ccccc1	none (no result: AI-2 QS modul, Runt-SMMHC FRET, Runt-CBFb FRET, Wee1 degr inh, RanGTP-Imp inh)
COc1ccccc1-c1nnc(SCC(=O)Nc2ccc(S(N)(=O)=O)cc2)n1C	none
CC(C)C(c1nnnn1C1CCCC1)N1CCC(C(N)=O)CC1 (configuration not stated)	none
CCOCCCNC(=S)N1C2CCC1CC(NC(=O)Nc1ccc(C(=O)OCC)cc1)C2 (configuration not stated)	none
O=C(CSc1nnc(CNC(=O)c2cccs2)o1)Nc1ccccc1	Wee1 degr inh 18 | Wee1 stab conf inactive
COc1ccc(NC(=O)c2cccs2)cc1	RanGTP-Imp inh inconclusive
Cc1ccc(C)c(S(=O)(=O)Nc2nc(C)c(C(=O)Nc3ccccc3)s2)c1	Wee1 degr inh 14 | Wee1 stab conf inactive
COc1ccccc1N1CCN(C(=O)CCCn2nc(C)c([N+](=O)[O-])c2C)CC1	none
Cc1ccnc(NC(=O)CCC(=O)N(CC(=O)NC2CCCCC2)C2CCCC2)c1	none
O=C(NCc1csc(-c2ccccc2)n1)c1cc(F)cc2c1OCOC2	Wee1 degr inh 15 | Wee1 stab conf inactive
CCCNC(=S)Nc1ccc(S(N)(=O)=O)cc1	none
NC1=NC2CS(=O)(=O)CC2S1 (configuration not stated)	none
CC(C)n1c(NCCO)nc2ccccc21	Wee1 degr inh 11 | Wee1 stab conf inactive
NNC(=O)CNc1ccccc1Cl	Wee1 degr inh 11 | Wee1 stab conf inactive
O=c1cc(Nc2ccc3c(c2)OCCO3)[nH]c(=O)n1C1CCCCC1	Wee1 degr inh 11 | Wee1 stab conf 11
CC(C)c1ccc(-c2nnc(N)s2)cc1	Wee1 degr inh 12 | Wee1 stab conf inactive
O=[N+]([O-])c1ccccc1/C=N/n1c(C(F)(F)F)n[nH]c1=S	Wee1 degr inh 12 | Wee1 stab conf inactive
Cc1cc(=O)c2c(C)ccc(C)c2[nH]1	none
O=C(Nc1ccccc1)Nc1cc(OCC(F)(F)F)cc(OCC(F)(F)F)c1	Wee1 degr inh 14 | Wee1 stab conf inactive
Cc1ccc(C(=O)NCc2ccccn2)cc1NC1=NC2CS(=O)(=O)CC2S1 (configuration not stated)	none (no result: Runt-SMMHC FRET, Runt-CBFb FRET, Wee1 degr inh)
Cc1ccc(S(=O)(=O)N(CC(=O)Nc2ccc(C(N)=O)cc2)C(=O)N2CCN(C)CC2)cc1	none (no result: Runt-SMMHC FRET, Runt-CBFb FRET, Wee1 degr inh)
O=C(c1ccc(Br)o1)N1CCN(c2ccc3nnc(-c4ccccc4)n3n2)CC1	Wee1 degr inh 14, RanGTP-Imp inh inconclusive | Wee1 stab conf inactive
O=S(=O)(Nc1nc2ccccc2nc1NCc1ccco1)c1ccc(Cl)cc1	none
COC(=O)[C@]12C[C@H](CC(=O)NCCCCc3ccccc3)C(=O)N(Cc3ccco3)C1=C[C@H](C(C)(C)C)O[C@@H]2C	none (no result: AI-2 QS modul, Runt-SMMHC FRET, Runt-CBFb FRET, Wee1 degr inh, RanGTP-Imp inh)
CCCCNC(=O)NC12CC3CC(CC(C3)C1)C2	Wee1 degr inh 22 | Wee1 stab conf inactive
COC(=O)CNC(=O)C1CCCN1C(=O)OC(C)(C)C (configuration not stated)	Wee1 degr inh 13 | Wee1 stab conf inactive
CC(=O)c1cccc(NC(=O)N2CCC(c3ccc(C)cc3)C2)c1 (configuration not stated)	Wee1 degr inh 14 | Wee1 stab conf inactive
CCOCCCNC(=S)Nc1ccc(S(N)(=O)=O)cc1	Wee1 degr inh 13 | Wee1 stab conf inactive
FC(F)(F)c1cc(-c2cccs2)nc2nc(N3CCOCC3)sc12	Wee1 degr inh 12 | Wee1 stab conf inactive
On1onc2c3cc(-c4ccccc4)nc3ccc21	Wee1 degr inh 39 (no result: AI-2 QS modul, RanGTP-Imp inh) | Wee1 stab conf 30
O=C(CN1CCC(n2nnc3cc(C(F)(F)F)ccc32)CC1)Nc1ccc2c(c1)OCCO2	Wee1 degr inh 15 | Wee1 stab conf inactive
Cn1c(=O)c2ccccc2n(CC(=O)N2CCCc3ccccc32)c1=O	none (no result: Runt-SMMHC FRET, Runt-CBFb FRET, Wee1 degr inh)
CCOC(=O)c1sc(N=NC2=C(O)CC(C)(C)CC2=O)c(C(=O)OCC)c1C	none
CSc1ccccc1NC(=O)CN(C)C(=O)Cn1c(=O)oc2ccccc21	none (no result: Runt-SMMHC FRET, Runt-CBFb FRET, Wee1 degr inh)
Cc1cc(C)nc(/N=C(\NC(=O)C(C)(C)C)Nc2ccccc2)n1	none
COc1ccccc1NS(=O)(=O)c1cccc(C(=O)N/N=C/c2ccc(OCC(=O)O)cc2)c1	none
CCn1ncc(Br)c1C(=O)Nc1cccc(F)c1	Wee1 degr inh 13 | Wee1 stab conf inactive
COc1ccccc1CCn1cnc(-c2ccc(Br)cc2)c1CC(C)C	none (no result: AI-2 QS modul, Runt-SMMHC FRET, Runt-CBFb FRET, Wee1 degr inh, RanGTP-Imp inh)
COc1ccc2[nH]c(CN3CCN(C(C)C)C(CCO)C3)c(C)c2c1 (configuration not stated)	Wee1 degr inh 20 | Wee1 stab conf inactive
N#Cc1ccc(-c2csc(NC3=NCCCCC3)n2)cc1	Wee1 degr inh 15 | Wee1 stab conf inactive
COc1ccc(CNC(=O)C2CC(=O)N(C3CCCC3)C2)cc1 (configuration not stated)	none (no result: Runt-SMMHC FRET, Runt-CBFb FRET, Wee1 degr inh)
COc1ccc(/C=N/NC(=O)c2cnccn2)c(OC)c1OC	none
Cc1ccc2nc(C)cc(N3CCOCC3)c2c1	none
CCC(=O)N1CC2(c3ccccc3)CN(C(=O)CC)CC(c3ccccc3)(C1)C2=O	Wee1 degr inh 12 | Wee1 stab conf inactive
NS(=O)(=O)c1ccc(NC(=S)NC(=O)c2cccs2)cc1	Wee1 degr inh 19 | Wee1 stab conf inactive

Assay outcomes from PubChem BioAssay.
